Experiments:
WIL2 = test: Inhibitory concentration of compound that inhibits tumor cell growth by 50% in Human B-lymphoblast (WI-L) cell line; format: functional; conditions: read-out: ID50 (the source's name)
Summary of the method: (§1)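 Incubation was 3 days for L1210 and WI-L2 and 5 days for LoVo/L. MTT was added for 2 to 5 h and formazan was read by absorbance. ID50 is the concentration giving 50% of untreated control growth.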

LoVo = test: Inhibitory concentration of compound that inhibits tumor cell growth by 50% in Human colon carcinoma (LoVo/L) cell line; format: functional; conditions: read-out: ID50 (the source's name); summary of the method: as §1
HeLa = test: In vitro antiviral activity against Vaccinia virus (Elstree strain) cell line in HeLa cells; format: functional, Homo sapiens
L1210 = test: Inhibitory concentration of compound that inhibits tumor cell growth by 50% in Murine leukemia (L1210) cell line; format: functional; conditions: Mus musculus, read-out: ID50 (the source's name); summary of the method: as §1
[1] = Effect on de novo purine biosynthesis when [14C]formate was incorporated to fraction WI-L2 cells at 25 uM with preincubation time of 4 h; format: functional, Homo sapiens
Summary of the method: (§2)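 WI-L2 cells (or adenosine kinase-deficient mutant) kept in log phase in RPMI 1640 with 5% dialyzed FBS, 20 mM NaHEPES pH 7.5, 2 mM glutamine; preincubated with drug at 37 °C, then labeled with [14C]formate. De novo purine synthesis read as [14C]formate incorporation into cellular (hot acid-soluble) and excreted purines, scored as inhibition.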

Vero [2] = test: In vitro antiviral activity against Parainfluenza 3 (C243 strain)cell line in Vero cells; format: functional, Chlorocebus sabaeus
Vero [3] = test: In vitro antiviral activity against herpes simplex virus type 2 (MS strain) cell line in Vero cells; format: functional, Chlorocebus sabaeus
[4] = Effect on de novo purine biosynthesis when [14C]formate was incorporated to WI-L2 cells at 0.25 uM with preincubation time of 8 h; format: functional, Homo sapiens; summary of the method: as §2
[5] = Effect on de novo purine biosynthesis when [14C]formate was incorporated to WI-L2 cells at 2.5 uM with preincubation time of 8 h; format: functional, Homo sapiens; summary of the method: as §2
Homo sapiens [6] = species: Homo sapiens; test: Effect on de novo purine biosynthesis when [14C]-formate was incorporated to WI-L2 media at 0.25 uM with pre-incubation time of 8 h; format: functional; summary of the method: as §2
Homo sapiens [7] = species: Homo sapiens; test: Effect on de novo purine biosynthesis when [14C]-formate was incorporated to WI-L2 media at 2.5 uM with pre-incubation time of 8 h; format: functional; summary of the method: as §2
[8] = Effect on de novo purine biosynthesis when [14C]-formate was incorporated to WI-L2 cells at 25 uM with preincubation time of 4 h; format: functional, Homo sapiens; summary of the method: as §2
[9] = Effect on de novo purine biosynthesis when [14C]-formate was incorporated into WI-L2 cells at 50 uM with pre-incubation time of 8 h; format: functional, Homo sapiens
Summary of the method: (§3)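 Cells were preincubated with drug at 37 °C, then labelled with [14C]formate. De novo purine synthesis was read as label incorporated into cellular and excreted purines (hot acid-soluble fraction).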

Homo sapiens [10] = species: Homo sapiens; test: Effect on de novo purine biosynthesis when [14C]-formate was incorporated into WI-L2 media at 50 uM with pre-incubation time of 8 h; format: functional
Summary of the method: (§4)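 WI-L2 cells preincubated with drug at 37 °C before [14C]formate labeling. Read-out: [14C]formate incorporation into cellular and excreted purines (hot acid-soluble fraction). Cells grown in RPMI 1640 with 5% dialyzed fetal bovine serum, 20 mM NaHEPES pH 7.5, 2 mM glutamine, and kept in log phase between 0.5 and 12×10^5 cells/mL.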

Vero [11] = test: In vitro antiviral activity against Parainfluenza 3 (C243 strain) cell line in Vero cells; format: functional, Chlorocebus sabaeus
Homo sapiens [12] = species: Homo sapiens; test: Effect on de novo purine biosynthesis when [14C]formate was incorporated to WI-L2 media at 0.25 uM with preincubation time of 8 h; format: functional; summary of the method: as §2
Homo sapiens [13] = species: Homo sapiens; test: Effect on de novo purine biosynthesis when [14C]formate was incorporated to WI-L2 media at 2.5 uM with preincubation time of 8 h; format: functional; summary of the method: as §2
Homo sapiens [14] = species: Homo sapiens; test: Effect on de novo purine biosynthesis when [14C]formate was incorporated to WI-L2 media at 50 uM with preincubation time of 8 h; format: functional; summary of the method: as §4
[15] = Effect on de novo purine biosynthesis when [14C]formate was incorporated to WI-L2 cells at 50 uM with preincubation time of 8 h; format: functional, Homo sapiens; summary of the method: as §3

Row | SMILES | IC50 (WIL2) | IC50 (LoVo) | Virus rating (HeLa) | IC50 (L1210) | Virus rating (Vero [2]) | Virus rating (Vero [3]) | Control [5] | other results
1 | COc1ncnc2c(N[C@H]3O[C@H](CO)[C@@H](O)[C@H]3O)ncnc12 | 2.5 µM | 18.7 µM | 0.9 | 2.9 µM | 0.7 | 0.1 | – | Control [1]: 98.2%
2 | COc1ncnc2c(N[C@@H]3O[C@H](CO)[C@@H](O)[C@H]3O)ncnc12 | 0.06 µM | 0.28 µM | 1 | 0.04 µM | 0.7 | 0.2 | 2.7% | Control [4]: 41.9%; Control (Homo sapiens [6]): 63%; Control (Homo sapiens [7]): 41.8%; Control [8]: 4.3%
3 | Nc1ncnc2c(NC3O[C@H](CO)[C@@H](O)[C@H]3O)nc(Cl)nc12 (some centres not stated) | – | – | – | – | – | – | – | Control [9]: 16.4%; Control (Homo sapiens [10]): 43.4%
4 | Nc1ncnc2c(N[C@@H]3O[C@H](CO)[C@@H](O)[C@H]3O)ncnc12 | 0.2 µM | 7 µM | 1.3 | 0.8 µM | – | 0.8 | 29.9% | Virus rating (Vero [11]): 0.7; Control [4]: 79.5%; Control (Homo sapiens [12]): 71.9%; Control (Homo sapiens [13]): 54.6%
5 | CN(C)c1ncnc2c(NC3O[C@H](CO)[C@@H](O)[C@H]3O)ncnc12 (some centres not stated) | – | – | – | – | – | – | – | Control (Homo sapiens [14]): 85.8%; Control [15]: 50.7%
6 | Nc1nc(NC2O[C@H](CO)[C@@H](O)[C@H]2O)c2ncnc(N)c2n1 (some centres not stated) | – | – | – | – | – | – | 91.2% | Control (Homo sapiens [12]): 89.8%
7 | Nc1ncnc2c(N[C@H]3O[C@H](CO)[C@@H](O)[C@H]3O)ncnc12 | 0.25 µM | 1 µM | 1 | 0.38 µM | 1.4 | 0.2 | – | –
8 | OC[C@H]1OC(Nc2ncnc3c(O)ncnc23)[C@H](O)[C@@H]1O (some centres not stated) | – | – | – | – | – | – | – | Control (Homo sapiens [14]): 106%; Control [15]: 98.2%

From ChEMBL document CHEMBL1124422, “Antitumor and antiviral activity of synthetic alpha- and beta-ribonucleosides of certain substituted pyrimido[5,4-d]pyrimidines: a new synthetic strategy for exocyclic aminonucleosides” (1989)
